# High-throughput results: PubChem BioAssay, several laboratories
# Rows were chosen to be rich in hits. Some 1.9% of all compounds tested hit in one or more screens of this group.
# LANA-H2B inh: blocks KSHV LANA binding to histone H2A/H2B | actives 0.6% (n = 320,000) | cell-free LANA-H2A/H2B peptide, fluorescence polarization | inhibition, % (concentration not given with the values) | Q9QR71; in the data active = inhibition mostly above about 10%, no sharp cut-off; inactive = mostly below about 6.7%
# Target sequence (Q9QR71 whole entry, looked up): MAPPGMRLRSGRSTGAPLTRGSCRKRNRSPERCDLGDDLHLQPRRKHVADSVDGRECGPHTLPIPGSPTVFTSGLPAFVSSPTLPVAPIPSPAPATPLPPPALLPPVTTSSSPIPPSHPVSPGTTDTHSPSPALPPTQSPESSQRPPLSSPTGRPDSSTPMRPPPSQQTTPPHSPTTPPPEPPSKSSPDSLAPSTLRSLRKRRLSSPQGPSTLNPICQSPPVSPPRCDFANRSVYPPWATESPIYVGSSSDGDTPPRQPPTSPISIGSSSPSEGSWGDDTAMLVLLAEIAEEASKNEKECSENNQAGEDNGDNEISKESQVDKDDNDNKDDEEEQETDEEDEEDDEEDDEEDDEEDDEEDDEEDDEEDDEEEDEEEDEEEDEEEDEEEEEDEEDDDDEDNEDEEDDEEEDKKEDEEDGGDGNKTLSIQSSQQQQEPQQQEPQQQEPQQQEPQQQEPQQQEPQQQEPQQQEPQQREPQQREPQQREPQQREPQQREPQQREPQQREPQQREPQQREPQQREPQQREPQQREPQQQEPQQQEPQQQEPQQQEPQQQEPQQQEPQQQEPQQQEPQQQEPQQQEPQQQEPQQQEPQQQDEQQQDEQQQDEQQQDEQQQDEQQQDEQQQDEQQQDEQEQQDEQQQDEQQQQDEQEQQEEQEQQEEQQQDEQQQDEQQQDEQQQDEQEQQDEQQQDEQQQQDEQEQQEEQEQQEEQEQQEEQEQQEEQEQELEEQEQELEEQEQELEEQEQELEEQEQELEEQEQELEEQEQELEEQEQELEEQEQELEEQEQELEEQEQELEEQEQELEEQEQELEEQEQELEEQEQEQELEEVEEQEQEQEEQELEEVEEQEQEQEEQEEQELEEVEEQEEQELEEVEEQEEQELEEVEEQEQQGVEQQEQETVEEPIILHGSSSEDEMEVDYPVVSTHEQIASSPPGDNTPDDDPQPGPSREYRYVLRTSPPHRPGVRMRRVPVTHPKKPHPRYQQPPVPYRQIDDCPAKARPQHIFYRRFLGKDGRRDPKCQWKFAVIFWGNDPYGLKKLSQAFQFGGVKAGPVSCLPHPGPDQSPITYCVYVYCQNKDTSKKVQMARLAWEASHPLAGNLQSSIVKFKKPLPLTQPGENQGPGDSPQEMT
# CaV13 ICDI inh: Primary screen for inhibitors of IQ motif and Ca2+-dependent inactivation inhibitor domain binding in CACNA1D, Förster resonance energy transfer in living cells, …. inhibition, % at 12.3 µM. actives 0.098% (n = 340,000). HEK cells, CFP/YFP FRET ICDI-IQ, plate reader, 10 min; percent FRET-ratio fall versus neutral wells;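 active = mean replicate inhibition of at least 30% and at least 1% of replicates passing that level; inconclusive = only one of the two criteria is met; inactive = neither criterion is met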
# Runt-CBFb FRET: Runt domain-CBFb interaction inhibition; Cerulean-Runt/Venus-CBFb FRET ratio 530/480, 1 h; inhibition, % at 20 µM; Q01196+Q13951; actives 0.46% (n = 220,000);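 active = inhibition over about 50% at 20 µM in the single-dose screen, limit read from the data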
#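 System: Cerulean-labeled Runt domain protein | Quantity: 100 nM of each labeled protein | Schedule: 1 h compound exposure, room temperature | Detection: Fluorescence energy transfer, 422 nm excitation, 530/480 nm emission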
# HDAC3 inh: blocks human histone deacetylase 3 | O15379 | recombinant HDAC3, fluorogenic peptide/trypsin coupled, fluorescence | inhibition, % at 8.3 µM | actives 0.15% (n = 320,000) | AID 2718; in the data active = inhibition above about 26%, passing the limit was not always enough; inconclusive = no clear call, values can overlap the other calls
# Runt-SMMHC FRET: inhibitors of human RUNX1 Runt domain binding to CBFb-SMMHC | Cerulean-Runt/Venus-CBFb-SMMHC FRET ratio 530/480, 1 h | inhibition, % at 20 µM | actives 0.74% (n = 220,000);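 active = mean inhibition across duplicate retests at 20 µM reaching about 50%, limit read from the data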;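 also: inhibitors lower the FRET ratio by blocking Runt binding to CBFb-SMMHC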
# RanGTP-Impb inh: inhibitors of RanGTP-importin-beta interaction, primary screen, biochemical, FRET, CFP-Ran, YFP-importin-beta, homogeneous; inhibition, % (no concentration beside the values); cell-free CFP-Ran/YFP-importin-beta FRET ratio; actives 1.1% (n = 300,000);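 active = more than half of the replicate wells show a fall in the fluorescence ratio signal beyond about 16%, limit read from the data, passing the limit was not always enough; inconclusive = exactly half of the replicate wells pass the set limit; inactive = fewer than half of replicates pass the limit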
# Hits are given with their value; 0 = inactive; ? = inconclusive; - = no result given; + = active, no number.
SMILES,LANA-H2B inh,CaV13 ICDI inh,Runt-CBFb FRET,HDAC3 inh,Runt-SMMHC FRET,RanGTP-Impb inh
CCOC(=O)NC(Nc1sc2c(c1C(=O)OC)CCN(C)C2)(C(F)(F)F)C(F)(F)F,0,-,0,0,0,57
Cc1sc(NC(=S)NC(=O)c2ccccc2)c(C#N)c1C,0,0,-,0,-,0
CNc1nc(NCCCN2CCCC2=O)c2sccc2n1,-,0,-,-,-,-
COc1cccc2c1C(=O)c1c(O)c3c(c(O)c1C2=O)C[C@@](O)(C(=O)CO)C[C@@H]3O[C@H]1C[C@H](N)[C@H](O)[C@H](C)O1,25,0,0,0,0,0
Cc1ccc(C(=O)NNc2cc(=O)n(C)c(=O)n2C)cc1C,0,0,0,0,0,28
O=C(CCNC(=O)N1CC(=O)Nc2ccccc21)Nc1cccc(Cl)c1,15,0,-,0,-,0
O=C(C1CC12CCCC2)N1CCC(CO)(Cc2ccccc2Cl)CC1 (stereo not given),18.8,0,0,0,0,0
O[C@H]1CN(Cc2cccs2)[C@@H](c2ccccc2)C[C@@H]1n1cc(C2CC2)nn1,-,0,-,-,-,-
O=C(O)c1cccc(-c2ccc(/C=N/Nc3ccc([N+](=O)[O-])cc3)o2)c1,0,0,0,0,0,0
CCOc1ccc(NC(=O)C(c2ccccn2)N(C(=O)CCl)c2ccc(F)cc2)cc1 (stereo not given),33,-,0,0,0,0
CC(C)(C)NC(=O)/C=C/c1cccc(C(F)(F)F)c1,-,0,0,-,0,0
OC1CCCN(Cc2ccc3ccc4cccc5ccc2c3c45)C1 (stereo not given),0,-,-,0,0,41
CCn1c(O)c(N=NC2=NC(=O)CS2)c2ccccc21,0,-,0,0,0,0
CCOC(=O)c1cc(CC)sc1NC(=O)CSc1nc2ccccc2c(=O)n1Cc1ccco1,0,0,0,0,0,0
COc1ccc(-c2ccc(C(=O)NCC3CCOCC3)c3occc23)c(C)c1,-,0,-,-,-,-
CC(C)OC(=O)c1cc(NC(=O)c2nn(C)cc2Br)cc(C(=O)OC(C)C)c1,0,0,0,0,0,0
O=C(/C=C/c1ccc2c(c1)OCO2)c1ccccn1,0,0,0,0,0,40.8
O=C(NCC(=O)N1CCC2(CC1)NCCc1[nH]cnc12)c1ccccc1F,0,0,-,0,-,0
c1ccc2c(c1)Oc1ccccc1S2,41.6,-,-,0,-,-
CC(=O)Nc1ccc(C(=O)CSc2nccc(=O)[nH]2)cc1,0,0,0,62,0,0
COc1ccc2c(c1OC)C(=O)N(c1ccc(C)c(C)c1)C2=O,0,0,0,0,0,75
Cc1ccc(C)c(N2C(=O)CC(Cc3ccccc3)C2=O)c1 (stereo not given),0,0,-,0,-,0
CCOC(=O)c1cc2c(=O)n3ccccc3nc2n(CCCOC)c1=NC(C)=O,0,0,56.0,0,0,-
O=C(N/N=C/C=C\c1cccc([N+](=O)[O-])c1)c1ccccn1,61,0,0,0,0,0
CCNC(=O)/C(C#N)=C/c1c(N(Cc2ccccc2)Cc2ccccc2)nc2ccccn2c1=O,0,0,0,0,0,0
SMILES,LANA-H2B inh,CaV13 ICDI inh,Runt-CBFb FRET,HDAC3 inh,Runt-SMMHC FRET,RanGTP-Impb inh
Cc1ccc(C2=CC(c3cccs3)n3nnnc3N2)cc1 (stereo not given),23.0,0,0,0,0,0
COCCCNC(=S)NNC(=O)c1ccc2c(c1)OCO2,0,0,0,0,0,0
COCCNC(=O)/C(C#N)=C\c1ccc(CNS(=O)(=O)c2ccccc2)o1,0,0,-,0,-,0
CCN1CCN(C(=O)CSc2cc(=O)n(CC)c3ccccc23)CC1,0,0,0,0,0,37
Cc1ccc(C(C)C)c(OCC(=O)NN=C2CCCCCCC2)c1,0,0,0,0,0,0
CNC[C@H]1Oc2ccc(NC(=O)Cc3cn(C)c4ccccc34)cc2CC(=O)N([C@@H](C)CO)C[C@H]1C,15.9,0,-,0,-,-
O=C1ON=C(c2ccccc2)/C1=C/c1ccc(OS(=O)(=O)c2ccccc2)cc1,120.9,0,0,0,0,-
O=c1c2ccccc2c(C=Nc2ccccc2O)c(O)n1-c1nccs1,0,0,0,0,0,41
CCCC(=O)Nc1nn(CC)c2nc3ccc(C)cc3cc12,0,0,-,0,-,?
CC(C)(CNc1ccc(S(=O)(=O)C(F)(F)F)cc1[N+](=O)[O-])N1CCOCC1,27,0,-,0,-,0
CN(C)CCCn1c(SCc2c(Cl)cccc2Cl)nnc1-c1ccncc1,0,0,-,0,-,0
COc1cccc(CNC(=O)c2ccc(OC)c(S(=O)(=O)NC3CCCC3)c2)c1,0,0,-,0,-,0
COc1ccc(N(C(C)C(=O)NN=C2CCCCCCC2)S(C)(=O)=O)cc1 (stereo not given),0,0,0,0,0,0
O=C(CSc1nnc(NC(=O)c2ccc(F)cc2)s1)NC1CC1,0,0,-,0,-,0
C=CCN(C(=O)CCC(=O)Nc1cc(C)on1)C(C(=O)NC1CCCC1)c1ccc(Cl)cc1 (stereo not given),0,0,-,0,-,0
Cc1cccn2c(=O)c(/C=C3\SC(=S)NC3=O)c(NCCCN3CCOCC3)nc12,0,0,0,0,0,35
CCNC(=O)C1CC(=O)N(Cc2ccc3c(c2)OCO3)C(=Nc2ccc(OCC)cc2)S1 (stereo not given),63,0,0,0,0,0
C/C(=N/NC(=O)c1ccccc1)C1=C(O)CC(C)(C)CC1=O,0,0,-,71,-,?
CCOc1cc(C2C3=C(CCCC3=O)Nc3ccc4ncccc4c32)ccc1O (stereo not given),0,0,0,0,0,22
O=C(CC1SC(=NCC2CCCO2)NC1=O)Nc1cccc2ccccc12 (stereo not given),0,0,81,0,0,0
COc1cccc2c(=O)c3cccc(N)c3[nH]c12,0,0,0,0,-,127
Cn1c(NCc2cccs2)nc2ccccc21,22,-,0,0,0,0
COc1ccc2cc(C(=O)C3CCCN(C(=O)CSc4nnc(C)o4)C3)ccc2c1 (stereo not given),0,0,0,0,0,0
Cc1cccc(CN2CCc3c(OCC(=O)N4CCCc5ccccc54)cccc3C2=O)c1,0,0,0,0,0,22
